Experimental data from ChEMBL document CHEMBL1133745, “Indeno[1,2-b]pyrazin-2,3-diones: a new class of antagonists at the glycine site of the NMDA receptor with potent in vivo activity” (J Med Chem, 2000).
pIC50: −log10 of the molar value.

Legend:
Glutamate NMDA receptor = test: Displacement of [3H]dichlorokynurenate ([3H]-DCKA) from N-methyl-D-aspartate glutamate receptor 1 in rat cortical membranes; format: cell membranes, Membrane
Mus musculus [1] = test: Compound was tested in vivo (intra peritoneally) in the mouse maximal electroshock convulsion test; format: functional
In short: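 CD1 mice (Charles River); tonic convulsions induced by maximal electroshock. Most compounds tested in a single run; test variability estimated at about 12%.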

[2] = biological target: Glutamate receptor ionotropic, AMPA (Rattus norvegicus, UniProt P19490+P19491+P19492+P19493); test: Displacement of [3H]-AMPA from Ionotropic glutamate receptor AMPA of rat cortical membranes; format: cell membranes, Membrane
Mus musculus [3] = test: Compound was tested in vivo (intra peritoneally) with probenecid in the mouse maximal electroshock convulsion test; format: functional
In short: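 Maximal electroshock in CD1 mice, scoring tonic convulsions. Animals were pretreated with probenecid 200 mg/kg ip, and the compound was given ip 30 min before shock. ED50 in mg/kg ip.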

Mus musculus [4] = test: Compound was tested in vivo (intravenously) activity in the mouse maximal electroshock convulsion test; format: functional; settings: iv
Mus musculus [5] = test: Compound was tested in vivo (intraperitoneally) with probenecid in the mouse maximal electroshock convulsion test

Structure (SMILES) | pIC50 (Glutamate NMDA receptor) | ED50 (Mus musculus [1]; Mus musculus, read-out: ED50) | pIC50 [2] | ED50 (Mus musculus [3]) | ED50 (Mus musculus [1]) | ED50 (Mus musculus [4]) | ED50 (Mus musculus [5])
CC1(CC(=O)O)c2cc(Cl)c(Cl)cc2-c2nc(O)c(O)nc21 (stereo not drawn) | 6.85 | > 80 mg/kg | 5.74 | – | – | – | –
CCCC1(CC(=O)O)c2ccc(Cl)cc2-c2nc(O)c(O)nc21 (stereo not drawn) | 7.68 | 1.8 mg/kg | 5.15 | – | – | – | –
CC1(CC(=O)O)c2ccc(Cl)c(Cl)c2-c2nc(O)c(O)nc21 (stereo not drawn) | 5.59 | > 80 mg/kg | < 5.00 | – | – | – | –
CC1(CC(=O)O)c2ccccc2-c2nc(O)c(O)nc21 (stereo not drawn) | 7.68 | 65 mg/kg | 5.34 | 2.7 mg/kg | – | – | –
CC1(CC(=O)O)c2ccc(OC(F)(F)F)cc2-c2nc(O)c(O)nc21 (stereo not drawn) | 5.37 | – | < 5.00 | – | – | – | –
CC1(CC(=O)O)c2nc(O)c(O)nc2-c2cccc(Cl)c21 (stereo not drawn) | 7.10 | 80 mg/kg | 6.37 | – | – | – | –
CC1(CC(=O)O)c2nc(O)c(O)nc2-c2cc(Cl)cc(Cl)c21 (stereo not drawn) | 7.62 | > 80 mg/kg | 6.73 | – | – | – | –
CC1(CC(=O)O)c2ccc(F)cc2-c2nc(O)c(O)nc21 (stereo not drawn) | 7.82 | > 80 mg/kg | 5.89 | – | – | – | –
Cc1ccc2c(c1)-c1nc(O)c(O)nc1C2(C)CC(=O)O (stereo not drawn) | 7.92 | 23 mg/kg | 5.35 | – | – | – | –
O=C(O)C1Nc2cc(Cl)cc(Cl)c2S(=O)(=O)N1Cc1cccc(Br)c1 (stereo not drawn) | 8.08 | – | < 5.00 | – | – | – | –
CC1(CC(=O)O)c2ccc(Cl)cc2-c2nc(O)c(O)nc21 (single isomer, unassigned; (+)) | 7.36 | – | 6.00 | – | >80 mg/kg | – | –
CC1(CC(=O)O)c2ccc(Cl)cc2-c2nc(O)c(O)nc21 (single isomer, unassigned; (-)) | 8.30 | – | 5.00 | – | 4.5 mg/kg | 2 mg/kg | –
CC1(CC(=O)O)c2ccc(Cl)cc2-c2nc(O)c(O)nc21 (stereo in doubt; 10i) | 7.55 | – | 5.68 | – | 6.8 mg/kg | – | 1.8 mg/kg
O=c1[nH]c2cc(Cl)c(Cl)c([N+](=O)[O-])c2[nH]c1=O [LICOSTINEL] | 8.40 | 22.5 mg/kg | 6.12 | – | – | – | –
